# Source: ChEMBL document CHEMBL1146375, “Synthetic studies on novel benzimidazolopeptides with antimicrobial, cytotoxic and anthelmintic potential” (2007)
# What was measured:
# [1] = system: Bacillus subtilis; test: Antibacterial activity against Bacillus subtilis NCIM 2063 after 18 hrs by disc diffusion method; format: functional
# In short: (§1)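 Modified Kirby-Bauer disc diffusion. Plates inoculated with spore suspension (about 6 × 10⁴ spores mL^-1). Sterile 6 mm paper discs carried test samples at 10 mg mL^-1; ciprofloxacin disc as reference, DMF disc as negative control. Plates held 18 h at 37 °C. Inhibition zone diameters (mm) averaged over triplicate sets.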
# [2] = system: Staphylococcus aureus; test: Antibacterial activity against Staphylococcus aureus NCIM 2079 after 18 hrs by disc diffusion method; format: functional; in short: as §1
# [3] = system: Pseudomonas aeruginosa; test: Antibacterial activity against Pseudomonas aeruginosa NCIM 2034 after 18 hrs by disc diffusion method; format: functional; in short: as §1
# [4] = system: Escherichia coli; test: Antibacterial activity against Escherichia coli NCIM 2065 after 18 hrs by disc diffusion method; format: functional; in short: as §1
# [5] = system: Candida albicans; test: Antifungal activity against Candida albicans MUCC 29 after 48 hrs by disc diffusion method; format: functional
# In short: (§2)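 Agar well diffusion on plates inoculated with spore suspension in normal saline from cultures on Sabouraud's broth. Wells punched and loaded with test samples or griseofulvin at 10 mg mL^-1, with DMSO as negative control. Incubated 48 h at 37 °C.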
# [6] = system: Microsporum audouinii; test: Antifungal activity against Microsporum audouinii MUCC 545 after 48 hrs by disc diffusion method; format: functional; in short: as §2
# [7] = system: Trichophyton benhamiae; test: Antifungal activity against Trichophyton mentagrophytes MUCC 665 after 48 hrs by disc diffusion method; format: functional, Arthroderma benhamiae; in short: as §2
# [8] = system: Aspergillus niger; test: Antifungal activity against Aspergillus niger MUCC 177 after 48 hrs by disc diffusion method; format: functional; in short: as §2
# [9] = system: Bacillus subtilis; test: Antibacterial activity against Bacillus subtilis NCIM 2063 after 18 hrs by tube dilution method; format: functional; conditions: NCIM 2063, 18 h
# In short: (§3)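 Tube dilution MIC. Stock diluted in sterile broth to seven concentrations from 200 to 3.1 […]. Each tube inoculated with one loopful of test bacterium and incubated 18 h at 37 °C. MIC read from presence or absence of growth.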
# [10] = system: Staphylococcus aureus; test: Antibacterial activity against Staphylococcus aureus NCIM 2079 after 18 hrs by tube dilution method; format: functional; conditions: NCIM 2079, 18 h; in short: as §3
# [11] = system: Pseudomonas aeruginosa; test: Antibacterial activity against Pseudomonas aeruginosa NCIM 2034 after 18 hrs by tube dilution method; format: functional; conditions: NCIM 2034, 18 h; in short: as §3
# [12] = system: Escherichia coli; test: Antibacterial activity against Escherichia coli NCIM 2065 after 18 hrs by tube dilution method; format: functional; conditions: NCIM 2065, 18 h
# [13] = system: Candida albicans; test: Antifungal activity against Candida albicans MUCC 29 after 48 hrs by tube dilution method; format: functional
# In short: (§4)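 Tube dilution MIC as for bacteria (seven concentrations, 200–3.1 […]), with DMSO in place of DMF. Tubes inoculated with fungal culture and incubated 48 h at 37 °C. MIC read from presence or absence of growth.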
# [14] = system: Microsporum audouinii; test: Antifungal activity against Microsporum audouinii MUCC 545 after 48 hrs by tube dilution method; format: functional; in short: as §4
# [15] = system: Trichophyton benhamiae; test: Antifungal activity against Trichophyton mentagrophytes MUCC 665 after 48 hrs by tube dilution method; format: functional, Arthroderma benhamiae; in short: as §4
# [16] = system: Eudrilus; test: Anthelmintic activity against Eudrilus sp. assessed as mean paralyzing time; format: functional
# In short: (§5)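 Earthworms exposed to test suspensions at 2 mg mL^-1 (0.2% w/v), made by triturating compound with Tween 80 (0.5%) and distilled water, then mechanically stirred 30 min. Mebendazole suspension prepared alike as reference. Paralysis and death times recorded; death confirmed by no movement in 50 °C water. Means from triplicate sets.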
# [17] = system: Eudrilus; test: Anthelmintic activity against Eudrilus sp. assessed as mean death time; format: functional
# In short: (§6)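 Earthworms exposed to test suspensions at 2 mg mL−1, prepared by triturating compound with Tween 80 (0.5%) and distilled water, stirring 30 min, then diluting to 0.2% w/v. Mebendazole suspension was made the same way. Death was confirmed by moving worms into 50 °C warm water and looking for movement. Mean death time (min) taken from triplicate sets.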
# [18] = Growth inhibition of DLA cells at 500 ug/mL after 3 hrs; format: functional; conditions: Mus musculus
# In short: (§7)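 DLA and EAC cells passaged intraperitoneally in albino mice, harvested after 15–20 days and adjusted to 1 × 10⁶ cells/mL. Dilutions in Dulbecco's medium (500–31.25, some down to 3.91 µg/mL; 5-FU reference) mixed 1:1 with cells and held 3 h at 37 °C. Trypan blue exclusion gave % growth inhibition; CTC50 by graphical extrapolation.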
# [19] = Growth inhibition of DLA cells at 250 ug/mL after 3 hrs; format: functional; conditions: Mus musculus; in short: as §7
# [20] = Growth inhibition of DLA cells at 125 ug/mL after 3 hrs; format: functional; conditions: Mus musculus; in short: as §7
# [21] = Growth inhibition of DLA cells at 62.5 ug/mL after 3 hrs; format: functional; conditions: Mus musculus; in short: as §7
# [22] = Growth inhibition of DLA cells at 31.25 ug/mL after 3 hrs; format: functional; conditions: Mus musculus; in short: as §7
# [23] = Growth inhibition of DLA cells after 3 hrs; format: functional; conditions: Mus musculus; in short: as §7
# [24] = Growth inhibition of EAC cells at 500 ug/mL after 3 hrs; format: functional; conditions: Mus musculus, Ehrlich; in short: as §7
# [25] = Growth inhibition of EAC cells at 250 ug/mL after 3 hrs; format: functional; conditions: Mus musculus, Ehrlich; in short: as §7
# [26] = Growth inhibition of EAC cells at 125 ug/mL after 3 hrs; format: functional; conditions: Mus musculus, Ehrlich; in short: as §7
# [27] = Growth inhibition of EAC cells at 62.5 ug/mL after 3 hrs; format: functional; conditions: Mus musculus, Ehrlich; in short: as §7
# [28] = Growth inhibition of EAC cells at 31.25 ug/mL after 3 hrs; format: functional; conditions: Mus musculus, Ehrlich; in short: as §7
# [29] = Growth inhibition of EAC cells after 3 hrs; format: functional; conditions: Mus musculus, Ehrlich; in short: as §7
# [30] = Anthelmintic activity against Megascoplex konkanensis ICARBC 211 assessed as mean paralyzing time; format: functional; in short: as §5
# [31] = Anthelmintic activity against Megascoplex konkanensis ICARBC 211 assessed as mean death time; format: functional; in short: as §5
# [32] = system: Pontoscolex corethrurus; test: Anthelmintic activity against Pontoscolex corethrurus ICARBC 408 assessed as mean paralyzing time; format: functional; in short: as §5
# [33] = system: Pontoscolex corethrurus; test: Anthelmintic activity against Pontoscolex corethrurus ICARBC 408 assessed as mean death time; format: functional; in short: as §6
Structure (SMILES),inhibition zone (IZ) [1] [mm],inhibition zone (IZ) [2] [mm],inhibition zone (IZ) [3] [mm],inhibition zone (IZ) [4] [mm],inhibition zone (IZ) [5] [mm],inhibition zone (IZ) [6] [mm],inhibition zone (IZ) [7] [mm],inhibition zone (IZ) [8] [mm],MIC [9] [µg/mL],MIC [10] [µg/mL],MIC [11] [µg/mL],MIC [12] [µg/mL],MIC [13] [µg/mL],MIC [14] [µg/mL],MIC [15] [µg/mL],Time [16] [min],Time [17] [min],inhibition at 250 µg/mL [19] [%],TIME [30] [h],TIME [31] [h],other results
O=C(O)[C@@H]1CCCN1C(=O)[C@@H]1CCCN1C(=O)[C@@H]1CCCN1C(=O)c1cc(-c2nc3ccc([N+](=O)[O-])cc3[nH]2)ccc1O,14,11,28,17,24,13,17,17,6,12.5,6,25,6,6,12.5,26.54,37.23,52.6,0.418,0.567,inhibition at 500 µg/mL [18]: 65.8%; inhibition at 125 µg/mL [20]: 47.4%; inhibition at 62.5 µg/mL [21]: 34.2%; inhibition at 31.25 µg/mL [22]: 18.4%; CC50 [23]: 332 µM; inhibition at 500 µg/mL [24]: 28.7%; inhibition at 250 µg/mL [25]: 21.4%; inhibition at 125 µg/mL [26]: 10.7%; inhibition at 62.5 µg/mL [27]: 7.14%; inhibition at 31.25 µg/mL [28]: 3.57%; CC50 [29]: > 847 µM; Time [32]: 30.52 min; Time [33]: 40.2 min
COC(=O)[C@H](Cc1cnc[nH]1)NC(=O)[C@H](Cc1cnc[nH]1)NC(=O)c1cc(-c2nc3cc(C)c(C)cc3[nH]2)ccc1O,13,11,21,17,20,11,15,17,6,12.5,6,12.5,6,6,6,10.38,21.78,31.6,0.175,0.305,inhibition at 500 µg/mL [18]: 36.8%; inhibition at 125 µg/mL [20]: 21%; inhibition at 62.5 µg/mL [21]: 15.8%; inhibition at 31.25 µg/mL [22]: 7.89%; CC50 [23]: > 877 µM; inhibition at 500 µg/mL [24]: 21.4%; inhibition at 250 µg/mL [25]: 14.3%; inhibition at 125 µg/mL [26]: 7.14%; inhibition at 62.5 µg/mL [27]: 7.14%; inhibition at 31.25 µg/mL [28]: 3.57%; CC50 [29]: > 877 µM; Time [32]: 12.22 min; Time [33]: 23.75 min
COC(=O)[C@@H]1CCCN1C(=O)c1ccc(-c2nc3cc(C)c(C)cc3[nH]2)cc1,13,11,22,17,16,9,13,17,6,12.5,6,12.5,6,25,6,32.25,45.34,18.4,0.473,0.676,Time [32]: 35.57 min; Time [33]: 50.26 min
